Laboratory results as given in ChEMBL document CHEMBL3769384, “Discovery of Tetrahydropyrazolopyridine as Sphingosine 1-Phosphate Receptor 3 (S1P3)-Sparing S1P1 Agonists Active at Low Oral Doses” (J Med Chem, 2016).
The source made the active and inactive calls. The calls are words filed in the database; no cut-off is given here.

What was measured:
[1] = Oral bioavailability in CD1 mouse at 3 mg/kg after 24 hrs by LC-MS/MS analysis; assay type: ADME, organism-based; conditions: in vivo
How it was run: (§1)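 Oral dose as a suspension in 1% methylcellulose: CD rat 3 mg/kg (2 rats, crossover after i.v.), Beagle dog 2 mg/kg (fasted, crossover after i.v.), CD1 mouse 3 mg/kg by gavage (n=4). Blood sampled up to 24 h and assayed by LC-MS/MS. Bioavailability was referenced to the 1 h i.v. infusion at 1 mg/kg, by non-compartmental analysis.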

[2] = Clearance in CD rat at 1 mg/kg, iv after 24 hrs by LC-MS/MS analysis; assay type: ADME, organism-based; conditions: in vivo
How it was run: (§2)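 Male animals (CD rat and Beagle dog, n=3; CD1 mouse, n=5) given a 1 h i.v. infusion at 1 mg/kg. Vehicle: DMSO:10% Kleptose HPB in saline (2%:98% v/v), 0.2 mg/mL. Serial blood sampled up to 24 h and assayed by LC-MS/MS. Values from non-compartmental analysis, mean ± SD.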

[3] = Volume of distribution at steady state in CD1 mouse at 1 mg/kg, iv after 24 hrs by LC-MS/MS analysis; assay type: ADME, organism-based; conditions: in vivo, read-out: Vdss
How it was run: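 Male CD1 mice with a jugular vein cannula got a 1 h IV infusion at 1 mg/kg, dosed at 0.2 mg/mL in DMSO:10% w/v Kleptose HPB in saline (2%:98% v/v). Serial tail-vein blood (ca. 25 µL) was taken up to 24 h and assayed against calibration standards in control blood. Non-compartmental analysis was used; n=5, mean ± SD.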

[4] = Half life in CD1 mouse at 1 mg/kg, iv after 24 hrs by LC-MS/MS analysis; assay type: ADME, organism-based; conditions: in vivo; how it was run: as §2
[5] = Solubility of compound in simulated gastric fluid at pH 1.6 after 24 hrs; assay type: ADME
[6] = Solubility of compound in FeSSIF at pH 6.5 after 24 hrs; assay type: physicochemical
[7] = Solubility of compound in FaSSIF at pH 6.5 after 24 hrs; assay type: physicochemical
[8] = Clearance in CD1 mouse at 1 mg/kg, iv after 24 hrs by LC-MS/MS analysis; assay type: ADME, organism-based; conditions: in vivo; how it was run: as §2
[9] = Volume of distribution at steady state in CD rat at 1 mg/kg, iv after 24 hrs by LC-MS/MS analysis; assay type: ADME, organism-based; conditions: in vivo, read-out: Vdss; how it was run: as §2
[10] = Half life in CD rat at 1 mg/kg, iv after 24 hrs by LC-MS/MS analysis; assay type: ADME, organism-based; conditions: in vivo; how it was run: as §2
[11] = Oral bioavailability in CD rat at 3 mg/kg after 24 hrs by LC-MS/MS analysis; assay type: ADME, organism-based; conditions: in vivo; how it was run: as §1
[12] = Clearance in beagle dog at 1 mg/kg, iv after 24 hrs by LC-MS/MS analysis; assay type: ADME, organism-based, Canis lupus familiaris; conditions: in vivo; how it was run: as §2
[13] = Volume of distribution at steady state in beagle dog at 1 mg/kg, iv after 24 hrs by LC-MS/MS analysis; assay type: ADME, organism-based, Canis lupus familiaris; conditions: in vivo, read-out: Vdss
How it was run: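 Three fasted male Beagle dogs got a 1 h IV infusion at 1 mg/kg, dosed at 0.2 mg/mL in DMSO:10% w/v Kleptose HPB in saline (2%:98% v/v). Blood went into K-EDTA tubes predose to 24 h, from a cephalic cannula to 2 h and by jugular venepuncture after. Analysis was LC-MS/MS (LLQ 1 ng/mL) with non-compartmental parameters; mean n=3 ± SD.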

[14] = Half life in beagle dog at 1 mg/kg, iv after 24 hrs by LC-MS/MS analysis; assay type: ADME, organism-based, Canis lupus familiaris; conditions: in vivo; how it was run: as §2
[15] = Oral bioavailability in beagle dog at 2 mg/kg 24 hrs by LC-MS/MS analysis; assay type: ADME, organism-based, Canis lupus familiaris; conditions: in vivo; how it was run: as §1
Rattus norvegicus [16] = assay: Lymphopenia activity in Lewis rat at 1 mg/kg, po measured after 2 to 4 hrs; assay type: functional, organism-based
[17] = biological target: T1, Sphingosine 1-phosphate receptor 1 (Homo sapiens, UniProt P21453); assay: Agonist activity at human S1P1 receptor expressed in CHO-K1 EDG1 cells by beta-arrestin recruitment assay; assay type: cell-based
How it was run: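 CHO-K1 cells stably expressing beta-arrestin 2 and S1P1 fused to complementing beta-galactosidase fragments; grown to 80% confluency, harvested enzyme-free, resuspended in HEPES/BSA assay buffer pH 7.4. Cells at 1x10^4/well added to compound in DMSO, 90 min at 37°C/5% CO2, then 15 min at room temperature; chemiluminescent detection mix 60 min at room temperature, luminescence read.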

Rattus norvegicus [18] = assay: Lymphopenia activity in Lewis rat at 0.3 mg/kg, po measured after 24 hrs; assay type: functional, organism-based
How it was run: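 Male Lewis rats (300-350 g) bled by venepuncture the day before dosing. Compound given orally at 0.1-3 mg/kg, or vehicle (1% methylcellulose, 4 mL/kg). Blood taken 0.25-54 h post-dose and lymphocytes counted on an automatic haematology analyser.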

[19] = biological target: Sphingosine 1-phosphate receptor 2 (Homo sapiens, UniProt O95136); assay: Agonist activity at human S1P2 receptor expressed in Saccharomyces cerevisiae after 24 hrs by reporter gene assay
How it was run: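 S. cerevisiae with integrated S1P2 under the GPD promoter, seeded at 0.02 OD600 in histidine-free minimal medium with 5 mM 3-aminotriazole and 100 µM fluorescein-di-(β-D-glucopyranoside). Agonist-driven growth was read as fluorescein fluorescence (ex 485/em 535 nm) after 24 h at 30°C.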

[20] = biological target: T2, Sphingosine 1-phosphate receptor 4 (Homo sapiens) (UniProt O95977); assay: Agonist activity at human S1P4 receptor expressed in CHO-K1 cells by aequorin calcium accumulation assay; assay type: functional, cell-based
T2 sequence (whole entry): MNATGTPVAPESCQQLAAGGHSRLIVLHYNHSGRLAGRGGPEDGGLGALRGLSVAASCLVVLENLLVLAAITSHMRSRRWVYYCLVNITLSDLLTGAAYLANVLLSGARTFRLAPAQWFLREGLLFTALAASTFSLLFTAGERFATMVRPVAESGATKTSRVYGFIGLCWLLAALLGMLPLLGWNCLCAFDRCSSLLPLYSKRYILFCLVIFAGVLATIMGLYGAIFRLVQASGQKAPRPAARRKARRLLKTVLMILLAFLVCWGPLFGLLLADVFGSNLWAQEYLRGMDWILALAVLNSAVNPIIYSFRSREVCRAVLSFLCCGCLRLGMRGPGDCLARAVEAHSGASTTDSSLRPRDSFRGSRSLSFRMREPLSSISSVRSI
How it was run: (§3)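 CHO-K1 aequorin lines revived in DMEM F12 with 10% charcoal-stripped FBS, recovered 30 min at 37°C, then loaded 18-24 h at room temperature in the dark with 5 µM coelenterazine at 2.5x10^6 cells/mL. Cells were added at 1x10^5/well to compound, and flash luminescence was recorded immediately.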

[21] = biological target: Sphingosine 1-phosphate receptor 5 (Homo sapiens, UniProt Q9H228); assay: Agonist activity at human S1P5 receptor expressed in CHO-K1 cells by aequorin calcium accumulation assay; assay type: functional, cell-based; how it was run: as §3
Rattus norvegicus [22] = assay: Lymphopenia activity in Lewis rat at 1 mg/kg, po measured after 24 hrs; assay type: functional, organism-based
[23] = biological target: T1, Sphingosine 1-phosphate receptor 1; assay: Agonist activity at human S1P1 receptor by receptor internalisation assay

T1 sequence (P21453 whole entry, the tested form may be a part): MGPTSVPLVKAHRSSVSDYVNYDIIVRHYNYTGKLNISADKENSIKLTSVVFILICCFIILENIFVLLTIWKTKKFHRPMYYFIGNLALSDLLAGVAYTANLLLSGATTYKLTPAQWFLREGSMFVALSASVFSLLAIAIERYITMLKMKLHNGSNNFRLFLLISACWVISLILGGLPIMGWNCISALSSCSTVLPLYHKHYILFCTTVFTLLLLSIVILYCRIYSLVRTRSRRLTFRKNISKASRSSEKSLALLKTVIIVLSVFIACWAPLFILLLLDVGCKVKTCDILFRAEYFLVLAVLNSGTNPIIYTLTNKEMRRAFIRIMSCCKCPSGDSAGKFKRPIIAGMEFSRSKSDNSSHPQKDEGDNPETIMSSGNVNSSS
Chain of Sphingosine 1-phosphate receptor 2 (O95136 whole entry): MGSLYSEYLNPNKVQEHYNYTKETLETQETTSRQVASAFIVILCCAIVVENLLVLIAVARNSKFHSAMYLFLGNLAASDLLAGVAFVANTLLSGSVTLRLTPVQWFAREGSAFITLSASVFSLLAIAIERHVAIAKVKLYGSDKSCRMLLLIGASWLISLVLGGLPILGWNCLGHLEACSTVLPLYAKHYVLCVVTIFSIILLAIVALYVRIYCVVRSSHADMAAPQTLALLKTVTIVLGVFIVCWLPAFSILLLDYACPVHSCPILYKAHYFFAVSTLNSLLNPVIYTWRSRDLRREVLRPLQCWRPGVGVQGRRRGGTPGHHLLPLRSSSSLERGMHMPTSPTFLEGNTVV
Chain of Sphingosine 1-phosphate receptor 5 (Q9H228 whole entry): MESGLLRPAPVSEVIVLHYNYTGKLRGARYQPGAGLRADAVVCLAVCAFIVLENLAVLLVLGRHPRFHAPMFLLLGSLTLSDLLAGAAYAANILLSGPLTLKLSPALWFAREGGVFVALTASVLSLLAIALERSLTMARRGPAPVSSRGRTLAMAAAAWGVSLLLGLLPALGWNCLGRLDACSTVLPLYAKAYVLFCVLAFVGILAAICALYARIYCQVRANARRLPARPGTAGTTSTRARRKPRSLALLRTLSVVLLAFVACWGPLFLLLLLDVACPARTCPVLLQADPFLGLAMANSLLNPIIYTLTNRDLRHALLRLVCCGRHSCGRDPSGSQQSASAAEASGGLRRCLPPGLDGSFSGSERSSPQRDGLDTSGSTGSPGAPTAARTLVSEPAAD

Structure (SMILES): Cc1c2c(nn1-c1nnc(-c3ccc(OC(C)C)c(Cl)c3)s1)CCN(CCC(=O)O)C2.O=C(O)C(F)(F)F
- bioavailability [1]: 79%
- clearance [2]: 1.44 L/h/kg
- Vd [3]: 3.3 L/kg
- half-life [4]: 3.8 h
- solubility at 24 h [5]: 0.037 mg/mL
- solubility at 24 h [6]: 0.004 mg/mL
- solubility at 24 h [7]: 0.003 mg/mL
- clearance [8]: 0.96 L/h/kg
- Vd [9]: 3.7 L/kg
- half-life [10]: 4.4 h
- bioavailability [11]: 48%

Structure (SMILES): Cc1c2c(nn1-c1nnc(-c3ccc(OC(C)C)c(Cl)c3)s1)CCN(CCC(=O)O)C2.Cl
- solubility at 24 h [5]: 0.007 mg/mL
- solubility at 24 h [6]: 0.046 mg/mL
- solubility at 24 h [7]: 0.016 mg/mL
- clearance [12]: 1.98 L/h/kg
- Vd [13]: 5.3 L/kg
- half-life [14]: 6.5 h
- bioavailability [15]: 44%

Structure (SMILES): Cc1c2c(nn1-c1nnc(-c3ccc(OC(C)C)c(Cl)c3)s1)CCN(CCC(=O)O)C2
- Activity (Rattus norvegicus [16]): Active
- Emax [17]: 83%
- Activity (Rattus norvegicus [18]): Active
- Emax [19]: 0%
- Emax [20]: 7%
- Emax [21]: 63%
- Activity (Rattus norvegicus [22]): Active
- Emax [23]: 109%
